Screening results (PubChem)
Most compounds without a hit are left out; they make up all but 5.7% or so of the library.
Calb FLC = affects C. albicans growth with fluconazole; 300,000 tested, 0.57% active; C. albicans CaCi-2 (fluconazole-resistant clinical isolate) + fluconazole, Alamar Blue growth, 48 h; growth inhibition, % (test concentration not listed);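 active means growth inhibition above about 58% in most replicates, limit read from the data, passing the limit was not always enough; inconclusive means exactly half the replicates above a set limit; inactive means most replicates below a set limit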;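 further: all wells also contain fluconazole at 8 µg/ml as a sub-toxic cotreatment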
CSC inhib = cancer stem cell inhibition | 300,000 tested, 1.1% active | cancer stem cell-like cells viability, luminescence | inhibition, % at 7.5 µM | AID 2717; in the data active means inhibition above about 75%; inconclusive means no clear call, values can overlap the other calls; tested in HMLE shEcad cells
SKKanGAS inh = blocks kanamycin growth of S. pyogenes SKKanGAS strain | BacTiter-Glo, 6 h | inhibition, % at 7.5 µM | 300,000 tested, 1.3% active;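 active means mean replicate score, as percent of positive control median, at least 50; inconclusive means mean below 50 but one replicate at or above 50; inactive means mean and every replicate below 50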;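 further: strain carries kanamycin resistance gene driven by streptokinase promoter and grows in 40 µg/ml kanamycin; loss of luminescence reflects streptokinase promoter inhibition or plain growth inhibition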
Mdm2-MdmX inh = inhibitors of human Mdm2/MdmX interaction; SaOS-2 split-luciferase Mdm2/MdmX complementation, luminescence; inhibition, % at 8 µM; 330,000 tested, 3% active;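 active means inhibition of at least 50% at 8 µM in the primary screen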
Target sequence (O15151 whole entry, looked up): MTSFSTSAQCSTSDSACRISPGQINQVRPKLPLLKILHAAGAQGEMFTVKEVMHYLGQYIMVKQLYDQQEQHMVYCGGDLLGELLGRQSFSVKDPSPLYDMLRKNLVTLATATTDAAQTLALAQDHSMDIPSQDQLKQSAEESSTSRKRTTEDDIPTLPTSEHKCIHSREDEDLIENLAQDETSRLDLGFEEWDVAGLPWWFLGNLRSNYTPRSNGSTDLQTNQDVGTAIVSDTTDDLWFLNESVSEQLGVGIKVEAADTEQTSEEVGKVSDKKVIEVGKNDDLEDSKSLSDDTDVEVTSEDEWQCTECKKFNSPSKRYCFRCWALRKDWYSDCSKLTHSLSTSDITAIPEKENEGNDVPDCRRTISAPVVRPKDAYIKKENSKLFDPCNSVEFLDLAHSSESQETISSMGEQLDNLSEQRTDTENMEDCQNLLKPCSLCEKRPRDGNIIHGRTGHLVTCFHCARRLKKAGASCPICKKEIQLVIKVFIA
Target sequence (Q00987 whole entry, looked up): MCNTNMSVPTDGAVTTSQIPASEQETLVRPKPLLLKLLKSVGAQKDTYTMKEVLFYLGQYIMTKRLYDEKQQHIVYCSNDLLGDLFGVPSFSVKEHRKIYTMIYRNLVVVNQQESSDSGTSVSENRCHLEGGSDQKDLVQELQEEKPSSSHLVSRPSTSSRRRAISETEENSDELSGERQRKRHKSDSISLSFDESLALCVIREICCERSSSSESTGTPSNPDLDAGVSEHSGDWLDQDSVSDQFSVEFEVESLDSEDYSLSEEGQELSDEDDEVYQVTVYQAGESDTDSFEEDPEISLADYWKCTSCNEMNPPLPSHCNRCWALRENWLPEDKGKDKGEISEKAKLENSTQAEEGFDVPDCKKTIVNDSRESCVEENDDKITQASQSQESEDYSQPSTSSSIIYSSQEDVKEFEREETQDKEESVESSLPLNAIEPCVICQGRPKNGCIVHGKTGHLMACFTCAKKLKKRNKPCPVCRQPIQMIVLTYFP
Beta apoptosis = beta cell apoptosis inhibition; INS-1E cytokine-induced death, ATP luminescence, 48 h; percent of positive-control rescue, neutral wells zero; protection from apoptosis, % (no concentration beside the values); 300,000 tested, 0.8% active; AID 435005;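 active means Every replicate reaches about 75%, or at least half do and their mean reaches it too, limit read from the data; inconclusive means At least half of replicates reach the limit but their mean does not; inactive means Under half of replicates reach the limit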;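 further: higher means more ATP so stronger rescue from cytokine killing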
T cruzi inh = blocks replication of Trypanosoma cruzi; T. cruzi beta-gal in NIH3T3, luminescence, 90 h; inhibition, % (no concentration beside the values); 300,000 tested, 1.4% active;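 active means mean inhibition across valid replicates above about 55%, limit read from the data; inconclusive means mean below that limit but half or more replicates reach it; inactive means mean below it, under half of replicates reach it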;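 further: signal also drops with host cell toxicity which is not excluded here; higher percent means less beta-gal luminescence so fewer parasites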
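assay system = mouse NIH/3T3 fibroblasts infected with β-gal-expressing T. cruzi Tulahuen C4 | input = 5,000 NIH/3T3 host cells per well | buffer or medium = DMEM plus 2% FBS | timing = 3 h host attachment, then at least 90 h co-culture | measured by = GalScreen luminescence, 60 min | evaluation = luminescence reflecting intracellular parasite burden, expressed as percent inhibition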
Large screens that a line does not name were inactive.

C=CCSc1n[nH]c(-c2ccc(OCCC)cc2)n1	Calb FLC 112
CCC(C)NC(=O)c1cc(-c2cccs2)nc2ccccc12 (configuration not stated)	none
COc1ccc(/C=N\NC(=O)c2ccc(=O)[nH]n2)cc1O	none (no result: CSC inhib, Beta apoptosis)
CC(C)(C)OC(=O)NCCCC[C@H](NC(=O)c1nc[nH]c1C(=O)N1CCN(c2ccccc2)CC1)C(=O)OC(C)(C)C	none
COc1ccc(C(=O)NNC(=S)NC(=O)c2ccc(OC)cc2)cc1	SKKanGAS inh 94 (no result: Beta apoptosis)
O=C(N/C(=C/C=C\c1ccccc1)C(=O)N1CCOCC1)c1ccc(Br)cc1	none
COc1ccc(Cl)cc1NC(=S)Nc1ccccc1C	none
COc1ccc(CCN(C)CCC(=O)Nc2ccc(C)cc2)cc1OC	T cruzi inh 59
Cc1ccc(C)c(NS(=O)(=O)c2ccc(NC(=O)CSc3ccc(Cl)cc3)cc2)c1	Calb FLC inconclusive
COc1ccc(Cl)cc1C(=O)NNC(=S)NC(=O)c1cc(-c2ccc(Cl)cc2)nc2ccccc12	SKKanGAS inh 71
COc1cccc(OC)c1C(=O)NC(=S)NNC(=O)[C@H]1C[C@@H]1c1ccccc1	SKKanGAS inh 79.0 (no result: CSC inhib, Beta apoptosis)
CCn1c(CCCc2ccc(OC)c(C)c2)n[nH]c1=S	none
CC1(c2nnc(-c3ccncc3)o2)CC(c2ccc(F)cc2)=NO1 (configuration not stated)	none (no result: Beta apoptosis)
CCC(C)(C)n1nnnc1C(c1ccncc1)N1CCC(Cc2ccccc2)CC1 (configuration not stated)	T cruzi inh 65.3
CCN1CCN(CCOc2ccc(Cl)cc2)CC1	T cruzi inh 66.9
CC(=O)NC(Cc1ccccc1F)C(=O)NC1CCN(C(=O)NCc2ccccc2)CC1 (configuration not stated)	none
O=c1c2c(n3nnnc3n1Cc1ccccc1)-c1ccccc1CC21CCCC1	SKKanGAS inh 65
O=C(Nc1nnc(-c2ccc(Cl)cc2)o1)c1nc2ccccc2s1	CSC inhib 99, SKKanGAS inh 94
Cc1oc(/N=C/c2ccccc2)c(C#N)c1C	CSC inhib 99, Beta apoptosis 165
O=C(NC(Cc1c[nH]c2ccccc12)C(=O)N/N=C/c1cccc2ccccc12)c1cccs1 (configuration not stated)	SKKanGAS inh 60
COC(=O)c1ccc(CSc2nnc(Nc3ccc(OC)cc3)s2)o1	none
CCn1nc(NS(=O)(=O)c2ccccc2[N+](=O)[O-])c2cc3ccc(C)cc3nc21	none
COc1cc(/C=C/c2noc(-c3ccccc3O)n2)ccc1OC(C)=O	CSC inhib 103.4
Cc1ccc2sc(N(CCN(C)C)C(=O)c3ccc4ccccc4c3)nc2c1C	none
Cc1[nH]c(-c2ccc(F)cc2)cc1C(=O)N1CCN(c2cccc(Cl)c2)CC1	SKKanGAS inh 67
CC(C)c1ccc(-c2cc(C(=O)N3N=C(C(F)F)CC3(O)C(F)F)c3ccccc3n2)cc1 (configuration not stated)	CSC inhib 112, SKKanGAS inh 90, T cruzi inh 69
O=c1c2c([N+](=O)[O-])cc([N+](=O)[O-])cc2sn1Cc1ccccc1	SKKanGAS inh 85.4, T cruzi inh 57.0
Cc1cc(O)ccc1N1C(=O)c2cccc3cc([N+](=O)[O-])cc(c23)C1=O	T cruzi inh 67
CCOCCCNC(=O)NC(=O)CN1CCN(S(=O)(=O)c2ccc3c(c2)OCCO3)CC1	none
CCCCCN(C(=O)CCC(=O)OC(C)C(=O)c1ccc(Cl)cc1)c1c(N)n(CCCC)c(=O)[nH]c1=O (configuration not stated)	none
CC(/C=C1\SC(=S)N(CCCC(=O)Nc2ccc(C(=O)O)cc2)C1=O)=C\c1ccccc1	SKKanGAS inh 121 (no result: CSC inhib)
COC(=O)c1ccc(NC(=O)CN2CCN(CC#N)CC2)cc1	none (no result: Beta apoptosis)
COC(=O)CCC(=O)N1CCCC(N2CCN(c3cccc(C(F)(F)F)c3)CC2)C1 (configuration not stated)	none (no result: Beta apoptosis)
CCOc1cc(C)c(Cl)cc1S(=O)(=O)n1ccnc1	T cruzi inh 72
COc1ccc(C2C(C(=O)c3ccccc3)=C(C)Nc3nc4ccccc4n32)c(OC)c1 (configuration not stated)	SKKanGAS inh 89 (no result: Beta apoptosis)
O=[N+]([O-])c1cccc(/C=C/c2ccncc2)c1	none
COc1ccc(NC(=O)c2cc3n(n2)C(C(F)(F)F)CC(c2ccc4c(c2)OCO4)N3)cc1OC (configuration not stated)	none (no result: Calb FLC, SKKanGAS inh, Beta apoptosis, T cruzi inh)
O=C(Nc1cccc(S(=O)(=O)Nc2ccc(Cl)cc2)c1)c1cc2c(s1)CCCC2	CSC inhib 117.4, SKKanGAS inh 65.4, T cruzi inh 64.8
CN(C)C(=O)c1ccc2c(c1[N+](=O)[O-])C(=O)c1ccccc1C2=O	none
